According to ChEMBL document CHEMBL3616436, “Synthesis, cytotoxicity and antimicrobial activity of thiourea derivatives incorporating 3-(trifluoromethyl)phenyl moiety” (Eur J Med Chem, 2015):
≈ marks a conversion by molar mass, not a printed value. Calls of active or inactive are those of the source. No cut-off for these calls is given here.

Legend:
[1] = Cytotoxicity against human MT4 cells; format: cell-based
[2] = test system: Vesicular stomatitis virus; assay: Antiviral activity against Vesicular stomatitis virus ATCC VR 1540 infected in African green monkey Vero 76 cells assessed as reduction of virus-plaque formation after 2 days by crystal violet staining; format: functional, organism-based; details: ATCC VR 1540, Vero, 48 h
[3] = Cytotoxicity against bovine MDBK cells assessed as cell viability after 48 to 96 hrs by MTT assay; format: cell-based, Bos taurus; details: cattle
Poliovirus 1 = assay: Antiviral activity against Poliovirus type 1 ATCC VR-1562 infected in African green monkey Vero 76 cells assessed as reduction of virus-plaque formation after 2 days by crystal violet staining; format: functional, organism-based; details: Enterovirus C, ATCC VR-1562, Vero, 48 h
Staphylococcus aureus [4] = assay: Antimicrobial activity against Staphylococcus aureus NCTC 4163 at 400 ug after 18 hrs by disc-diffusion method; format: functional; details: NCTC 4163, 18 h, read-out: IZ
Method in brief: (§1)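 Disc diffusion on Mueller-Hinton II agar per CLSI; 9 mm paper discs loaded with 400 µg compound from DMSO solution, dried, placed on agar; growth inhibition zone diameter read after 18 h at 35°C.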

Staphylococcus aureus [5] = assay: Antimicrobial activity against Staphylococcus aureus ATCC 6538 at 400 ug after 18 hrs by disc-diffusion method; format: functional; details: ATCC 6538, 18 h, read-out: IZ; method in brief: as §1
[6] = test system: Staphylococcus epidermidis; assay: Antimicrobial activity against Staphylococcus epidermidis ATCC 12228 at 400 ug after 18 hrs by disc-diffusion method; format: functional; details: ATCC 12228, 18 h, read-out: IZ; method in brief: as §1
[7] = test system: Staphylococcus epidermidis; assay: Antimicrobial activity against Staphylococcus epidermidis ATCC 35984 at 400 ug after 18 hrs by disc-diffusion method; format: functional; details: ATCC 35984, 18 h, read-out: IZ; method in brief: as §1
Bacillus subtilis = assay: Antimicrobial activity against Bacillus subtilis ATCC 6633 at 400 ug after 18 hrs by disc-diffusion method; format: functional; details: ATCC 6633, 18 h, read-out: IZ; method in brief: as §1
Bacillus cereus = assay: Antimicrobial activity against Bacillus cereus ATCC 11778 at 400 ug after 18 hrs by disc-diffusion method; format: functional; details: ATCC 11778, 18 h, read-out: IZ; method in brief: as §1
Enterococcus hirae = assay: Antimicrobial activity against Enterococcus hirae ATCC 10541 at 400 ug after 18 hrs by disc-diffusion method; format: functional; method in brief: as §1
Micrococcus luteus = assay: Antimicrobial activity against Micrococcus luteus ATCC 9341 at 400 ug after 18 hrs by disc-diffusion method; format: functional; details: ATCC 9341, 18 h, read-out: IZ; method in brief: as §1
Proteus vulgaris = assay: Antimicrobial activity against Proteus vulgaris NCTC 4635 at 400 ug after 18 hrs by disc-diffusion method; format: functional; method in brief: as §1
Staphylococcus aureus [8] = assay: Antimicrobial activity against Staphylococcus aureus NCTC 4163 after 18 hrs by twofold serial microdilution method; format: functional; details: NCTC 4163, 18 h
Staphylococcus aureus [9] = assay: Antimicrobial activity against Staphylococcus aureus ATCC 25923 after 18 hrs by twofold serial microdilution method; format: functional; details: ATCC 25923, 18 h
Staphylococcus aureus [10] = assay: Antimicrobial activity against Staphylococcus aureus ATCC 29213 after 18 hrs by twofold serial microdilution method; format: functional; details: ATCC 29213, 18 h
[11] = test system: Staphylococcus epidermidis; assay: Antimicrobial activity against Staphylococcus epidermidis ATCC 35984 after 18 hrs by twofold serial microdilution method; format: functional; details: ATCC 35984, 18 h
Staphylococcus aureus [12] = assay: Antimicrobial activity against hospital methicillin-resistant Staphylococcus aureus 53/05 after 18 hrs by twofold serial microdilution method; format: functional; details: 53/05, 18 h
Method in brief: (§2)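 Twofold serial microdilution in Mueller-Hinton broth. Compound stock was made in DMSO and diluted in sterile water. Tested range was 0.125–512 µg/mL. Final inoculum was 10^5 CFU/mL. Plates were incubated 18 h at 35 °C. MIC is the lowest concentration preventing visible growth.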

Staphylococcus aureus [13] = assay: Antimicrobial activity against hospital methicillin-resistant Staphylococcus aureus 80/05 after 18 hrs by twofold serial microdilution method; format: functional; details: 80/05, 18 h; method in brief: as §2
Staphylococcus aureus [14] = assay: Antimicrobial activity against hospital methicillin-resistant Staphylococcus aureus 81/05 after 18 hrs by twofold serial microdilution method; format: functional; details: 81/05, 18 h; method in brief: as §2
[15] = test system: Staphylococcus epidermidis; assay: Antimicrobial activity against hospital methicillin-resistant Staphylococcus epidermidis 23/04 after 18 hrs by twofold serial microdilution method; format: functional; details: 23/04, 18 h; method in brief: as §2
[16] = test system: Staphylococcus epidermidis; assay: Antimicrobial activity against hospital methicillin-resistant Staphylococcus epidermidis 24/04 after 18 hrs by twofold serial microdilution method; format: functional; details: 24/04, 18 h; method in brief: as §2
[17] = test system: Staphylococcus epidermidis; assay: Antimicrobial activity against hospital methicillin-resistant Staphylococcus epidermidis 63/04 after 18 hrs by twofold serial microdilution method; format: functional; details: 63/04, 18 h; method in brief: as §2
[18] = test system: Staphylococcus epidermidis; assay: Antimicrobial activity against hospital methicillin-resistant Staphylococcus epidermidis 151/04 after 18 hrs by twofold serial microdilution method; format: functional; details: 151/04, 18 h; method in brief: as §2
Staphylococcus aureus [19] = assay: Ratio of ciprofloxacin MIC to compound MIC for hospital methicillin-resistant Staphylococcus aureus 53/05 after 18 hrs by twofold serial microdilution method; format: functional
Method in brief: (§3)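 Ratio of MICs for ciprofloxacin and test agent, each from twofold serial broth microdilution in Mueller-Hinton broth following CLSI guidelines. DMSO stock was diluted in sterile water to 0.125–512 µg/mL, with a final inoculum of 10^5 CFU/mL.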

Staphylococcus aureus [20] = assay: Ratio of ciprofloxacin MIC to compound MIC for hospital methicillin-resistant Staphylococcus aureus 81/05 after 18 hrs by twofold serial microdilution method; format: functional; method in brief: as §3
Staphylococcus aureus [21] = assay: Ratio of ciprofloxacin MIC to compound MIC for hospital methicillin-resistant Staphylococcus aureus 573/11 after 18 hrs by twofold serial microdilution method; format: functional; method in brief: as §3
[22] = test system: Staphylococcus epidermidis; assay: Ratio of ciprofloxacin MIC to compound MIC for hospital methicillin-resistant Staphylococcus epidermidis 24/04 after 18 hrs by twofold serial microdilution method; format: functional
[23] = test system: Staphylococcus epidermidis; assay: Ratio of ciprofloxacin MIC to compound MIC for hospital methicillin-resistant Staphylococcus epidermidis 31/04 after 18 hrs by twofold serial microdilution method; format: functional; method in brief: as §3
[24] = test system: Staphylococcus epidermidis; assay: Ratio of ciprofloxacin MIC to compound MIC for hospital methicillin-resistant Staphylococcus epidermidis 62/04 after 18 hrs by twofold serial microdilution method; format: functional; method in brief: as §3
[25] = test system: Staphylococcus epidermidis; assay: Ratio of ciprofloxacin MIC to compound MIC for hospital methicillin-resistant Staphylococcus epidermidis 63/04 after 18 hrs by twofold serial microdilution method; format: functional; method in brief: as §3
[26] = test system: Staphylococcus epidermidis; assay: Ratio of ciprofloxacin MIC to compound MIC for hospital methicillin-resistant Staphylococcus epidermidis 76/04 after 18 hrs by twofold serial microdilution method; format: functional; method in brief: as §3
[27] = test system: Mycobacterium tuberculosis; assay: Antimycobacterial activity against Mycobacterium tuberculosis H37Rv ATCC 25618; format: functional
Method in brief: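 Classical test-tube successive-dilution method in Youmans' modification of Proskauer and Beck liquid medium with 10% bovine serum. Inoculum came from 14-day cultures. DMSO stock was 10 mg/mL, diluted geometrically in medium. Tubes were incubated at 37 °C. Concentrations tested were 3.1, 6.2, 12.5, 25, 50 and 100 µg/ml. MIC is the minimum concentration inhibiting growth relative to compound-free tubes.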

SMILES	CC50 [1]	EC50 [2]	CC50 [3]	EC50 (Poliovirus 1)	zone of inhibition at 400 µg/disc (Staphylococcus aureus [4])	zone of inhibition at 400 µg/disc (Staphylococcus aureus [5])	zone of inhibition at 400 µg/disc [6]	zone of inhibition at 400 µg/disc [7]	zone of inhibition at 400 µg/disc (Bacillus subtilis)	zone of inhibition at 400 µg/disc (Bacillus cereus)	zone of inhibition at 400 µg/disc (Micrococcus luteus)	inhibition zone (IZ) (Proteus vulgaris)	MIC (Staphylococcus aureus [8])	MIC (Staphylococcus aureus [9])	MIC (Staphylococcus aureus [10])	MIC [11]	MIC (Staphylococcus aureus [12])	MIC (Staphylococcus aureus [13])	MIC (Staphylococcus aureus [14])	MIC [15]	further results
FC(F)(F)c1cccc(NC(S)=NCc2ccccc2)c1	45 µM	> 35 µM	40 µM	> 35 µM	18 mm	15 mm	17 mm	13 mm	16 mm	15 mm	19 mm	inactive	16 µg/mL (≈ 51.6 µM)	16 µg/mL (≈ 51.6 µM)	8 µg/mL (≈ 25.8 µM)	16 µg/mL (≈ 51.6 µM)	8 µg/mL (≈ 25.8 µM)	16 µg/mL (≈ 51.6 µM)	8 µg/mL (≈ 25.8 µM)	16 µg/mL (≈ 51.6 µM)	inhibition zone (IZ) (Enterococcus hirae): inactive; MIC [16]: 16 µg/mL (≈ 51.6 µM); MIC [17]: 16 µg/mL (≈ 51.6 µM); MIC [18]: 16 µg/mL (≈ 51.6 µM); Ratio (Staphylococcus aureus [19]): 128; Ratio (Staphylococcus aureus [20]): 128; Ratio (Staphylococcus aureus [21]): 128; Ratio [22]: 128; Ratio [23]: 128; Ratio [24]: 128; Ratio [25]: 128; Ratio [26]: 128; MIC [27]: 25 µg/mL (≈ 80.6 µM)
FC(F)(F)c1cccc(NC(=S)NCCc2ccccc2)c1	8.8 µM	> 46 µM	48 µM	> 46 µM	15 mm	15 mm	14 mm	17 mm	16 mm	16 mm	18 mm	inactive	8 µg/mL (≈ 24.7 µM)	8 µg/mL (≈ 24.7 µM)	8 µg/mL (≈ 24.7 µM)	8 µg/mL (≈ 24.7 µM)	8 µg/mL (≈ 24.7 µM)	8 µg/mL (≈ 24.7 µM)	16 µg/mL (≈ 49.3 µM)	8 µg/mL (≈ 24.7 µM)	zone of inhibition at 400 µg/disc (Enterococcus hirae; ATCC 10541, 18 h, read-out: IZ): 17 mm; MIC [16]: 16 µg/mL (≈ 49.3 µM); MIC [17]: 8 µg/mL (≈ 24.7 µM); MIC [18]: 16 µg/mL (≈ 49.3 µM); Ratio (Staphylococcus aureus [19]): 128; Ratio (Staphylococcus aureus [20]): 128; Ratio (Staphylococcus aureus [21]): 128; Ratio [22]: 128; Ratio [23]: 128; Ratio [24]: 128; Ratio [25]: 128; Ratio [26]: 128; MIC [27]: 50 µg/mL (≈ 154 µM)
